Values after ≈ are worked out from the molar mass of the structure shown.
What was measured:
[1] = Oral bioavailability in cynomolgus monkey at 5 mg/kg; type: ADME, organism-based, Macaca fascicularis; conditions: in vivo
Cynomolgus monkey [2] = assay: AUC (0 to infinity) in cynomolgus monkey at 5 mg/kg, iv; type: ADME, organism-based, Macaca fascicularis, Plasma; set-up: time infinity, dose 5 mg/kg, route intravenous; conditions: in vivo
Cynomolgus monkey [3] = assay: AUC (0 to infinity) in cynomolgus monkey at 5 mg/kg, po; type: ADME, organism-based, Macaca fascicularis, Plasma; set-up: time infinity, dose 5 mg/kg, route oral; conditions: in vivo
[4] = Apparent permeability from apical to basolateral side in human Caco-2 cells at 10 uM; type: ADME, cell-based
[5] = Volume of distribution at steady state in cynomolgus monkey at 5 mg/kg, iv; type: ADME, organism-based, Macaca fascicularis; set-up: dose 5 mg/kg, route intravenous; conditions: in vivo, read-out: Vdss
[6] = Aqueous solubility at pH 7.4; type: physicochemical; conditions: buffer
In short: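 Solubility determined in water at pH 7.4.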

[7] = Ratio of drug level in liver to plasma in Sprague-Dawley rat at 3 mg/kg, iv after 12 hrs; type: ADME, organism-based; set-up: dose 3 mg/kg, route intravenous; conditions: liver and plasma
In short: (§1)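 Sprague–Dawley rats were given a single 3 mg/kg dose iv or po. Plasma and liver concentrations were measured at 1, 4, 8 and 12 h. Liver was not sampled at 1, 4 or 8 h after iv dosing. Liver-to-plasma concentration ratio was calculated at each time point.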

Rattus norvegicus [8] = assay: AUC (0 to infinity) in po dosed Sprague-Dawley rat; type: ADME, organism-based, Plasma; set-up: time infinity, route oral; conditions: in vivo
In short: (§2)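 Sprague–Dawley rats got a single 3 mg/kg dose iv or po, with n = 12 (po) and 3 (iv). Plasma concentrations were followed over time to derive PK parameters.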

[9] = Volume of distribution at steady state in iv dosed Sprague-Dawley rat; type: ADME, organism-based; conditions: in vivo, read-out: Vdss; in short: as §2
[10] = Oral bioavailability in Sprague-Dawley rat; type: ADME, organism-based; conditions: in vivo; in short: as §2
[11] = Ratio of drug level in liver to plasma in Sprague-Dawley rat at 3 mg/kg, po after 4 hrs; type: ADME, organism-based; set-up: dose 3 mg/kg, route oral; conditions: liver and plasma; in short: as §1
[12] = Ratio of drug level in liver to plasma in Sprague-Dawley rat at 3 mg/kg, po after 12 hrs; type: ADME, organism-based; set-up: dose 3 mg/kg, route oral; conditions: liver and plasma; in short: as §1
[13] = Ratio of drug level in liver to plasma in Sprague-Dawley rat at 3 mg/kg, po after 1 hr; type: ADME, organism-based; set-up: dose 3 mg/kg, route oral; conditions: liver and plasma; in short: as §1
Rattus norvegicus [14] = assay: AUC (0 to infinity) in iv dosed Sprague-Dawley rat; type: ADME, organism-based, Plasma; set-up: time infinity, route intravenous; conditions: in vivo; in short: as §2
[15] = Ratio of drug level in liver to plasma in Sprague-Dawley rat at 3 mg/kg, po after 8 hrs; type: ADME, organism-based; set-up: dose 3 mg/kg, route oral; conditions: liver and plasma; in short: as §1

| bioavailability [1] [%] | AUC (Cynomolgus monkey [2]) [ng·h/mL] | AUC (Cynomolgus monkey [3]) [ng·h/mL] | Papp A→B at 10 µM [4] [×10⁻⁶ cm/s] | Vd [5] [L/kg] | solubility [6] [µM] | Kp at 12 h [7] | AUC (Rattus norvegicus [8]) [ng·h/mL] | Vd [9] [L/kg] | bioavailability [10] [%] | Kp at 4 h [11] | Kp at 12 h [12] | Kp at 1 h [13] | AUC (Rattus norvegicus [14]) [ng·h/mL] | Kp at 8 h [15] | SMILES |
| --- | --- | --- | --- | --- | --- | --- | --- | --- | --- | --- | --- | --- | --- | --- | --- |
| 1 | 17600 | 241 | 0.06 | 0.039 | 44 (≈ 24.3 µg/mL) |  |  |  |  |  |  |  |  |  | CC(C)(C)CCn1nc(-c2cccs2)c(O)c(C2=Nc3ccc(NS(C)(=O)=O)cc3S(=O)(=O)N2)c1=O |
| 1 | 10500 | 124 | 0.016 | 0.096 | 55 (≈ 29.6 µg/mL) | 4 | 27 | 0.453 | 1 | 243 | 64 | 431 | 3630 | 78 | CC(C)CCn1nc(-c2cccs2)c(O)c(C2=Nc3ccc(NS(C)(=O)=O)cc3S(=O)(=O)N2)c1=O |

— ChEMBL document CHEMBL1143086, “Novel HCV NS5B polymerase inhibitors derived from 4-(1',1'-dioxo-1',4'-dihydro-1'lambda(6)-benzo[1',2',4']thiadiazin-3'-yl)-5-hydroxy-2H-pyridazin-3-ones. Part 3: Further optimization of the 2-, 6-, and 7'-substituents and initial pharmacokinetic assessments” (Bioorg Med Chem Lett, 2008)
